Bioassay records from PubChem BioAssay.
Most compounds without a hit are left out; they make up all but 1.5% or so of the library.
PPC-1+TRAIL kill – compounds killing PPC-1 cancer cells with TRAIL present, primary screen, TRAIL potentiator project, ATPLite luminescence, uHTS | PPC-1 cells + TRAIL, ATPLite viability luminescence | AID 1443, 2008 | cell killing (% activity), % at 4 µM or 5 µM | actives 0.41% (n = 220,000);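 active means cell killing above 50% in the first pass at 4 µM, then a duplicate retest at 5 µM averaging 50% or more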;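 further: plate controls were cells with TRAIL plus DMSO for no effect and medium-only wells lacking cells for full effect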
FLuc inh counter – firefly luciferase enzyme inhibitors, primary screen, artefact control for luciferase-based inhibitor screens, biochemical, luminescence, ATPLite. Luciferin 4-monooxygenase (Photinus pyralis), P08659. 10 min. inhibition, % at 10 µM. actives 1.5% (n = 200,000). AID 1006, 2008;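 active means inhibition above about 50% when tested at 10 µM, limit read from the data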
Target sequence (P08659 whole entry, looked up): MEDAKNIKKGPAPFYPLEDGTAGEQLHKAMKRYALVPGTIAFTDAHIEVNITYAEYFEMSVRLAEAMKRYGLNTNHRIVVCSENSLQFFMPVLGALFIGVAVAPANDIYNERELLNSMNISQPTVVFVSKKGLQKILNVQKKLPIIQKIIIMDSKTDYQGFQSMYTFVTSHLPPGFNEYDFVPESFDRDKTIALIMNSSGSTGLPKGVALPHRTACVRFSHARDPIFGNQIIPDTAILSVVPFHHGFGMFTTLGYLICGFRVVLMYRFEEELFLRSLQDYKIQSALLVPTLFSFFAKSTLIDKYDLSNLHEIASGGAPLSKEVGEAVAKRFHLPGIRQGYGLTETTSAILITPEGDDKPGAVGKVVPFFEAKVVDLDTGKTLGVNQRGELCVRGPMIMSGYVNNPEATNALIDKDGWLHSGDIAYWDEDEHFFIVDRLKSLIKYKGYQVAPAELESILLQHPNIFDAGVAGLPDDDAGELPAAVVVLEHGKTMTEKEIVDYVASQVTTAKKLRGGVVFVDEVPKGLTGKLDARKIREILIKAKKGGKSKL
FLuc act counter – FLuc activators, initial screening, artefact control for FLuc-dependent activation tests, biochemical, ATPlite luminescence. ATPlite luciferase biochemical, 10 min; 0 = ATP-free wells, 1 = DMSO control. activation factor at 10 µM. 200,000 tested, under 10 active. AID 1027, 2008;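 active means luciferase activation factor, scaled between plate controls, of at least 2 with compound at 10 µM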
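System: cell-free luciferase reagent; medium: PBS as buffer for the ATP substrate; doses: test compounds dosed from 2 mM stocks in 100% DMSO; incubation: 10 min, room temperature; measured by: luminescence from luciferase reaction; read-out: luciferase activation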
C8 TRAIL sens – viability loss with TRAIL in NB7+C8 cells, primary screen, TRAIL sensitizer project, cell-based, ATPlite luminescence | inhibition (viability loss, TRAIL sensitization), % at 10 µM | actives 1% (n = 360,000) | AID 624354, 2012;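 active means compounds causing at least 50% loss of cell viability in the single-dose screen, relative to plate controls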
PPC1 cytotox – cytotoxicity in PPC-1 cells, confirmation, cytotoxicity control for TRAIL apoptosis potentiator project, cell-based, ATP content luminescence; shares compounds with PPC-1+TRAIL kill; PPC-1 viability, ATPlite luminescence, overnight; cytotoxicity, % at 5 µM; actives 50% (n = 1,200); AID 1447, 2008;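 active means reconfirmed compounds whose average cytotoxicity reaches 50% or more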;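 further: 0% = DMSO-treated cells and 100% = wells holding medium but no cells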
* = called active by the depositor; x = no result shown.

SMILES	PPC-1+TRAIL kill	FLuc inh counter	FLuc act counter	C8 TRAIL sens	PPC1 cytotox
Cc1sc2nc(C(C)(C)C)oc(=O)c2c1C	-9	-1	1	7	1
Oc1ccccc1-c1nc2cnccn2c1Nc1ccc2c(c1)OCCO2	4	0	1	-19	-1
O=C(NCC(=O)N1CCN(C(=O)c2ccco2)CC1)c1ccc(Br)cc1	x	x	x	-8	x
CCCOc1ccc2c(=O)c(N3C(=O)c4ccccc4C3=O)c(C)oc2c1	-16	-8	1.1	-6	-10
NC(=O)Nc1ccc(C(=O)OCC(=O)N(Cc2ccccc2)C2CCS(=O)(=O)C2)cc1 (stereo unspecified)	-3	-2	1	14	0
CC(C)(C)c1nc2scc(-c3ccc(Cl)cc3)c2c(=O)o1	-5	-6	1.1	13	-2
Oc1ccccc1N=Nc1ccccc1O	43	1	1	34	41
CC(=O)Nc1nc(COc2ccccc2)cs1	-2	6	0.9	-2	9
CC(C)CNC(=O)[C@H]1N2C(=O)c3ccccc3C2SC1(C)C (stereo partly specified)	x	x	x	-7	x
Cc1ccccc1-c1noc(-c2ccc(Cl)cc2)n1	-16	22	0.8	23	x
CC1CCc2c(sc(/N=C/c3ccco3)c2C(N)=O)C1 (stereo unspecified)	49	x	x	63*	49
N/C(=N\OC(=O)c1cc(Cl)ccc1Cl)c1cccnc1	2	16	0.8	6	x
Cc1ccccc1S(=O)(=O)N(C)C[C@@H]1OCc2ccccc2-c2c(n(C)c3ccccc23)C(=O)N([C@H](C)CO)C[C@@H]1C	x	x	x	6	x
CCNC(=S)NNC(=O)c1cc(-c2cccc(C)c2)nc2ccccc12	66*	89*	0.1	61*	65*
COc1ccc(C(C)NC(=O)C2CCCO2)cc1OC (stereo unspecified)	-6	-19	1.2	-1	-11
CCCS(=O)(=O)NC(=O)C1(C)CCCN(C(=O)c2c(-c3ccccc3)noc2C)C1 (stereo unspecified)	x	x	x	-12	x
Cc1ccc2nc(NC(=O)CN3C(=O)C4CC=CCC4C3=O)sc2c1 (stereo unspecified)	9	22	0.8	3	21
Cc1cccc(OCC(=O)Nc2ccc3c(c2)OCO3)c1C	15	7	0.9	-1	x
O=C(/C=C/c1ccccc1)c1c[nH]c2ccccc12	61*	x	x	58*	66*
CCOC(=O)C1(C)/C(=N/Nc2ccccc2)C(=O)C(=O)N1c1ccccc1 (stereo unspecified)	-9	-6	1.1	2	-1
CCNC(=O)N1CCNC(=O)C1CC(=O)OC (stereo unspecified)	1	4	1	1	9
O=C(N/N=C/c1ccc2ncccc2c1)c1ccco1	68*	92*	0.1	80*	70*
Clc1cccc(-c2nc(-c3ccccn3)no2)c1	70*	93*	0.1	77*	66*
CCCOc1ccc(N2C(=O)C3C(C(C)C)NC4(C(=O)c5ccccc5C4=O)C3C2=O)cc1 (stereo unspecified)	0	-4	1	1	6
Cc1cccc(NC(=O)c2cnc3ccccn3c2=O)c1	60*	84*	0.2	70*	59*
SMILES	PPC-1+TRAIL kill	FLuc inh counter	FLuc act counter	C8 TRAIL sens	PPC1 cytotox
CC(=O)N1CCN(S(=O)(=O)c2cccc(C(=O)NNC(=O)Cn3nc(C)cc3C)c2)CC1	x	x	x	4	x
Cc1cc(NCCCn2ccnc2)n2ncc(-c3ccccc3)c2n1	67*	87*	0.1	77*	62*
c1ccc(-c2ccc(-c3nc(-c4ccccn4)no3)cc2)cc1	90*	94*	0.1	90*	90*
CC1(C(=O)NS(=O)(=O)c2cccc(F)c2)CCN1C(=O)Cc1cccc2ccccc12 (stereo unspecified)	x	x	x	-28	x
C[C@@H]1COC(=O)[C@H](NC(=O)OCC2c3ccccc3-c3ccccc32)C/C=C\C[C@@H](CC(=O)N[C@@H](CO)Cc2ccccc2)C(=O)N1	x	x	x	11	x
NC(=O)c1ccccc1N/C=C/C(=O)c1ccc(Cl)cc1Cl	81*	96*	0	90*	81*
O=C1NC[C@H](Cc2ccc(O)cc2)N(C[C@@H]2CCCN2C[C@H](Cc2ccccc2)N2C[C@H](Cc3ccc(O)cc3)N(CC3CCCCCC3)C(=O)C2=O)C1=O	x	x	x	-6	x
CC1CCCN(C(=O)CNS(=O)(=O)c2cccs2)C1 (stereo unspecified)	x	x	x	5	x
CCCOc1ccc(-c2nnc(-c3ccco3)o2)cc1	46	77*	0.2	55*	44
O=C(O)c1ccc(N/N=C/c2cc3cc4c(cc3nc2Cl)OCCO4)cc1	88*	x	x	93*	91*
CNS(=O)(=O)c1cccc(C(=O)OCC(=O)Nc2ccc(-c3nc4ccc(C)cc4s3)cc2)c1	39	28	0.7	75*	48
CCCCCC[N+](C)(C)CCSSCC[N+](C)(C)CCCCCC	23	x	x	10	x
COc1ccc(-c2cc(=O)c3cc(O)ccc3o2)cc1	19	54*	0.5	32	29
Cc1ccc2nc(NC(=O)c3cccs3)sc2c1	52*	73*	0.3	61*	54*
COc1ccc(C(=O)Nc2ccc(Cc3ccncc3)cc2)cc1Br	4	1	1	4	20
c1coc(C2Nc3ccccc3C3OCCC23)c1 (stereo unspecified)	17	3	1	8	x
COC(=O)[C@@]1(Cc2ccccc2)[C@H]2C(=O)N(C)C(=O)[C@H]2[C@H]2CN=C(SCc3ccc(Cl)cc3)N21	x	x	x	-15	x
CC(C)(C)C(=O)Nc1ccc(N=Nc2ccccc2)cc1	62*	90*	0.1	82*	68*
CCN(CC)C(=O)C1=C(C)NC(=S)NC1c1ccc(C)s1 (stereo unspecified)	-6	-6	1.1	4	-13
CCCCOc1ccc(-c2cc(C(=O)NNC(=S)NCC)c3ccccc3n2)cc1	90*	94*	0.1	87*	90*
COc1ccc(N=CC2=C(O)c3ccccc3C2=O)c(OC)c1	82*	95*	0	92*	85*
Cc1ccc(C(=O)NNc2ncnc3c2cnn3C)cc1	5	x	x	15	x
O=C(Nc1nc2ccc(F)cc2s1)c1ccccn1	60*	90*	0.1	x	62*
C/C(=N\NC(=O)c1ccccc1NC(=O)c1ccc(Cl)cc1)c1ccncc1	97*	98*	0	94*	97*
N=c1n(CCN2CCCC2)c2ccccc2n1CC(O)c1ccc(Cl)c(Cl)c1 (stereo unspecified)	24	-6	1.1	1	15
SMILES	PPC-1+TRAIL kill	FLuc inh counter	FLuc act counter	C8 TRAIL sens	PPC1 cytotox
CC1CN(C(=S)NC2CCCC2)CC(C)O1 (stereo unspecified)	x	x	x	0	x
CCCSCCCNC(=O)Cn1c(=O)c2cccn2c2ccccc21	x	x	x	-27	x
CCOc1ccc(/C=N/NC(=O)c2[nH]ncc2Br)c(O)c1	57*	91*	0.1	79*	56*
COc1cc(Cl)c(C)cc1NC(=O)CN(C)C1CCS(=O)(=O)C1 (stereo unspecified)	x	x	x	5	x
Cc1cc(C)n(-c2nc(NC(C)(C)C)nc(NC(C)(C)C)n2)n1	13	-3	1	-1	x
O=C(Nc1ccc(N2CCCCCC2)cc1)c1ccccc1Cl	16	8	0.9	-25	x
CN=c1scc(C)n1/N=C/c1ccc(O)cc1O	71*	81*	0.2	67*	71*
COc1ccc(-c2nc(CCl)cs2)cc1	1	32	0.7	4	4
COc1ccc(O)c(/C=N/n2c(-c3ccco3)csc2=Nc2cccnc2)c1	26	-3	1	-3	x
